Data: PubChem BioAssay
Activity calls are given as the source filed them.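 The calls were made as follows, unless noted: active = viability at or under a set limit in both replicates, limit being median viability minus 3 SD (cut at about 48% in these data, passing the limit was not always enough); inconclusive = at or under the limit in just one replicate; inactive = at or above the limit in both replicates.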

Columns and labels:
[1] = reduced viability of SK-BR-3 breast cancer cells – cell-based, 24 h, human, pilot screen (AID 572;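 active = viability at or below 10% of carrier control in both of two separate runs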;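 also: compound exposure lasted between 18 and 24 h rather than exactly 24 h; 100% = carrier-treated control wells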); details: SK-BR-3 viability, CellTiter-Glo luminescence, at 10 µM, stronger effect = lower value
[2] = HUVEC growth inhibition – cell-based, human, primary screen (AID 575;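 active = viability at or below 30% in both replicate assays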;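 also: 100% = median of untreated cell wells with 0.1% DMSO on each plate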); details: HUVEC proliferation, CellTiter-Glo luminescence, 72 h; at 10 µM; stronger effect = lower value
In short: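 Material: primary human umbilical vein endothelial cells / Schedule: 72 h exposure, 37 °C, 5% CO2, 30 min RT equilibration / Signal: ATP-based CellTiter-Glo luminescent read / Read-out basis: percent of median DMSO-control luminescence / Control set: 32 DMSO-only cell-control wells (high), 32 MePR drug-control wells (low) per plate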

[3] = H69AR cell proliferation blockers – human, duplicate replicates, primary screen (AID 580); details: H69AR lung tumor cells viability, ATP luminescence, 72 h; at 10 µM; stronger effect = lower value;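 also: 100% = mean luminescence of untreated wells and 0% = no signal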
[4] = MRP1 drug-resistance reversers in H69AR cells – cell-based, doxorubicin co-treatment, pilot screen (AID 601;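 active = viability loss from added drug above about 55%, and viability with drug at most 40%, in both replicates, limit read from the data, passing the limit was not always enough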); details: CellTiter-Glo, 72 h, at 10 µM; for differential viability (reversal): stronger effect = higher value
[5] = yeast transport mutant growth inhibition pilot in 384-well plates, post-Golgi transport modulator project (AID 636; in the data active = inhibition above about 31%); details: absorbance 615 nm, about 18 h, stronger effect = higher value
[6] = growth suppression of yeast trafficking mutant, preliminary HTS, modulators of trafficking downstream of Golgi apparatus project, 1536-format plate, OD 615 nm (AID 637; in the data active = inhibition above about 30%); details: yeast transport mutant growth, absorbance 615 nm, 18 h; stronger effect = higher value
[7] = H69AR cells + 2 uM doxorubicin, measured here: viability with 2 uM doxorubicin, stronger effect = lower value
[8] = H69AR cells, compound alone cytotoxicity

Row | Structure (SMILES) | viability [1] | viability [2] | viability [3] | differential viability (reversal) ([4]; H69AR cells + 2 uM doxorubicin) | viability [4, 7] | viability [4, 8] | inhibition [5] | inhibition [6]
1 | CCOC(=O)c1ccccc1NC1CC(=O)N(c2ccccc2C)C1=O (centres undefined) | 98% (inactive) | 101% (inactive) | 98.4% (inactive) | 8.82% (inactive) | 89.6% | 98.4% | -2.13% (inactive) | -6.73% (inactive)
2 | COc1cc(C2N=C(c3ccccc3)NO2)cc(Br)c1O (centres undefined) | 90% (inactive) | 87.5% (inactive) | 84.8% (inactive) | -4.25% (inactive) | 89% | 84.8% | -3.12% (inactive) | -10% (inactive)
3 | O=C(Nc1sccc1C(=O)NCc1ccco1)c1cccnc1 | 90% (inactive) | 96.8% (inactive) | 79.6% (inactive) | -4.98% (inactive) | 84.5% | 79.6% | -0.55% (inactive) | 2.55% (inactive)
4 | COc1ccccc1OCCCn1c(=O)oc2ccccc21 | 154% (inactive) | 90.1% (inactive) | 98.2% (inactive) | 11.9% (inactive) | 86.3% | 98.2% | -1.56% (inactive) | 2.79% (inactive)
5 | CN1CCc2c(sc3c2c(=O)n(-c2ccccc2)c2nnc(SCc4ccccc4)n32)C1 | 77% (inactive) | 108% (inactive) | 95.8% (inactive) | 9.76% (inactive) | 86% | 95.8% | -2.33% (inactive) | 1.82% (inactive)
6 | COc1ccc(-n2ncc3c(NCc4ccc5c(c4)OCO5)ncnc32)cc1 | 92.5% (inactive) | 49.8% (inactive) | 6.44% (active) | -11% (inactive) | 17.4% | 6.44% | -3.55% (inactive) | 3.71% (inactive)
7 | Cc1cccc(N2CCN(C(=O)C3CCCN(S(=O)(=O)c4cnc[nH]4)C3)CC2C)c1 (centres undefined) | 90% (inactive) | 90.2% (inactive) | 95.6% (inactive) | 6.94% (inactive) | 88.7% | 95.6% | -0.26% (inactive) | -0.98% (inactive)
8 | CCN(CC)C(=O)C1CCN(CC2CC=CCC2)CC1 (centres undefined) | 97% (inactive) | 109% (inactive) | 94.8% (inactive) | -3.97% (inactive) | 98.7% | 94.8% | -2.93% (inactive) | -2.91% (inactive)
9 | Cc1cc(C(=O)COC(=O)c2n[nH]c3ccccc23)c(C)n1C | 83% (inactive) | 90.4% (inactive) | 88.6% (inactive) | 5.96% (inactive) | 82.6% | 88.6% | -9.18% (inactive) | -4% (inactive)
10 | Cc1nnc(SCC(=O)NCc2ccc3c(c2)OCO3)s1 | 87% (inactive) | 103% (inactive) | 101% (inactive) | -12.3% (inactive) | 113% | 101% | -2.33% (inactive) | 5.82% (inactive)
11 | O=C(O)CCNC(=O)c1ccccc1 | 84% (inactive) | 99.1% (inactive) | 98.7% (inactive) | 7.94% (inactive) | 90.7% | 98.7% | 2.47% (inactive) | 1.17% (inactive)
12 | CN(c1ccccc1C(=O)NCC1CCCO1)S(C)(=O)=O (centres undefined) | 67% (inactive) | 103% (inactive) | 101% (inactive) | 11.2% (inactive) | 90% | 101% | -4.11% (inactive) | 2.36% (inactive)
13 | CC(=O)Nc1ccc(S(=O)(=O)N2CCN(c3cc(C)nc4ccccc34)CC2)cc1 | 103% (inactive) | 96.7% (inactive) | 87.1% (inactive) | 0.84% (inactive) | 86.2% | 87.1% | -5.41% (inactive) | -3.09% (inactive)
14 | CN(C)c1ccc(NC(=O)Nc2cccc(Cl)c2)cc1 | 83% (inactive) | 99.9% (inactive) | 88.7% (inactive) | 3.98% (inactive) | 84.7% | 88.7% | -6.71% (inactive) | 4.55% (inactive)
15 | CCOc1ccc(NC(=O)CC2NCCNC2=O)cc1 (centres undefined) | 125% (inactive) | 108% (inactive) | 95.3% (inactive) | 2.51% (inactive) | 92.8% | 95.3% | -5.95% (inactive) | -2.36% (inactive)
16 | CCC(C(=O)NC(C)CCc1ccco1)n1nc(C)n2c(cc3occc32)c1=O (centres undefined) | 129% (inactive) | 103% (inactive) | 83.5% (inactive) | -16.1% (inactive) | 99.7% | 83.5% | -6.3% (inactive) | -1.64% (inactive)
17 | CCCCSc1nnc([C@H](C)NC(=O)OC(C)(C)C)o1 | 97% (inactive) | 102% (inactive) | 90.3% (inactive) | -10.7% (inactive) | 101% | 90.3% | 0.14% (inactive) | 22.6% (inactive)
18 | c1cc(C(c2nnnn2C2CCCC2)N2CCOCC2)ccn1 (centres undefined) | 96.5% (inactive) | 104% (inactive) | 91.9% (inactive) | -0.285% (inactive) | 92.2% | 91.9% | -8.22% (inactive) | 0.16% (inactive)
